ChEMBL document CHEMBL2390854, “Green synthesis of tetrahydropyrimidine analogues and evaluation of their antimicrobial activity” (2013)
Values after ≈ are worked out from the molar mass of the structure shown.

Key:
[1] = tested on: Escherichia coli; experiment: Antibacterial activity against Escherichia coli NCIM 2256 by broth dilution method; format: functional
Procedure, shortened: (§1)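 MIC by broth dilution following CLSI guidelines. Ciprofloxacin and ampicillin served as reference drugs.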

[2] = tested on: Staphylococcus aureus; experiment: Antibacterial activity against Staphylococcus aureus NCIM 2901 by broth dilution method; format: functional; procedure, shortened: as §1
[3] = tested on: Aspergillus niger; experiment: Antifungal activity against Aspergillus niger NCIM 1196 by agar dilution method; format: functional
Procedure, shortened: (§2)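 MIC determined by standard agar dilution per CLSI guidelines. Fluconazole and miconazole were reference drugs, and dimethyl sulfoxide was the solvent control.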

[4] = tested on: Aspergillus flavus; experiment: Antifungal activity against Aspergillus flavus NCIM 539 by agar dilution method; format: functional; procedure, shortened: as §2
[5] = tested on: Candida albicans; experiment: Antifungal activity against Candida albicans NCIM 3471 by agar dilution method; format: functional; procedure, shortened: as §2
[6] = tested on: Escherichia coli; experiment: Antibacterial activity against Escherichia coli NCIM 2256 by broth dilution method
[7] = tested on: Bacillus subtilis; experiment: Antibacterial activity against Bacillus subtilis NCIM 2063 by broth dilution method; format: functional; procedure, shortened: as §1

SMILES | MIC [1] [µg/mL] | MIC [2] [µg/mL] | MIC [3] [µg/mL] | MIC [4] [µg/mL] | MIC [5] [µg/mL] | MIC [6] [µg/mL] | MIC [7] [µg/mL]
COC(=O)C1=C(C(=O)OC)N(c2ccc(O)cc2)CN(c2ccc(O)cc2)C1 | 80 (≈ 208 µM) | 90 (≈ 234 µM) | 50 (≈ 130 µM) | 50 (≈ 130 µM) | 75 (≈ 195 µM) | 80 (≈ 208 µM) | –
COC(=O)C1=C(C(=O)OC)N(c2cccc([N+](=O)[O-])c2)CN(c2cccc([N+](=O)[O-])c2)C1 | 80 (≈ 181 µM) | 80 (≈ 181 µM) | 100 (≈ 226 µM) | 100 (≈ 226 µM) | 100 (≈ 226 µM) | – | 100 (≈ 226 µM)
COC(=O)C1=C(C(=O)OC)N(c2ccccn2)CN(c2ccccn2)C1 | 60 (≈ 169 µM) | 80 (≈ 226 µM) | 25 (≈ 70.5 µM) | 12.5 (≈ 35.3 µM) | 25 (≈ 70.5 µM) | – | 40 (≈ 113 µM)
COC(=O)C1=C(C(=O)OC)N(c2nc3ccc(OC)cc3s2)CN(c2nc3ccc(OC)cc3s2)C1 | 40 (≈ 76 µM) | 100 (≈ 190 µM) | 12.5 (≈ 23.7 µM) | 12.5 (≈ 23.7 µM) | 25 (≈ 47.5 µM) | – | 25 (≈ 47.5 µM)
CCOC(=O)C1=C(C(=O)OCC)N(c2nc3ccc(OC)cc3s2)CN(c2nc3ccc(OC)cc3s2)C1 | 15 (≈ 27 µM) | 100 (≈ 180 µM) | 12.5 (≈ 22.5 µM) | 12.5 (≈ 22.5 µM) | 25 (≈ 45.1 µM) | – | 20 (≈ 36.1 µM)
COC(=O)C1=C(C(=O)OC)N(c2ccccc2)CN(c2ccccc2)C1 | 60 (≈ 170 µM) | 90 (≈ 255 µM) | 25 (≈ 70.9 µM) | 25 (≈ 70.9 µM) | 50 (≈ 142 µM) | – | 30 (≈ 85.1 µM)
COC(=O)C1=C(C(=O)OC)N(c2ccc(Cl)cc2)CN(c2ccc(Cl)cc2)C1 | 60 (≈ 142 µM) | 100 (≈ 237 µM) | 25 (≈ 59.3 µM) | 25 (≈ 59.3 µM) | 25 (≈ 59.3 µM) | – | 40 (≈ 94.9 µM)
CCOC(=O)C1=C(C(=O)OCC)N(c2ccccc2)CN(c2ccccc2)C1 | 15 (≈ 39.4 µM) | 60 (≈ 158 µM) | 25 (≈ 65.7 µM) | 25 (≈ 65.7 µM) | 50 (≈ 131 µM) | – | 25 (≈ 65.7 µM)
CCOC(=O)C1=C(C(=O)OCC)N(c2ccc(Cl)cc2)CN(c2ccc(Cl)cc2)C1 | 15 (≈ 33.4 µM) | 80 (≈ 178 µM) | 25 (≈ 55.6 µM) | 25 (≈ 55.6 µM) | 25 (≈ 55.6 µM) | – | 25 (≈ 55.6 µM)
CCOC(=O)C1=C(C(=O)OCC)N(c2ccc(O)cc2)CN(c2ccc(O)cc2)C1 | 50 (≈ 121 µM) | 100 (≈ 242 µM) | 50 (≈ 121 µM) | 50 (≈ 121 µM) | 75 (≈ 182 µM) | – | 40 (≈ 97 µM)
CCOC(=O)C1=C(C(=O)OCC)N(c2cccc([N+](=O)[O-])c2)CN(c2cccc([N+](=O)[O-])c2)C1 | 100 (≈ 213 µM) | 100 (≈ 213 µM) | 100 (≈ 213 µM) | 100 (≈ 213 µM) | 100 (≈ 213 µM) | – | 60 (≈ 128 µM)
CCOC(=O)C1=C(C(=O)OCC)N(c2ccccn2)CN(c2ccccn2)C1 | 60 (≈ 157 µM) | 100 (≈ 261 µM) | 25 (≈ 65.4 µM) | 12.5 (≈ 32.7 µM) | 25 (≈ 65.4 µM) | – | 20 (≈ 52.3 µM)
CC1(C)S[C@@H]2[C@H](NC(=O)[C@H](N)c3ccccc3)C(=O)N2[C@H]1C(=O)O [AMPICILLIN] | 50 (≈ 143 µM) | 50 (≈ 143 µM) | – | – | – | 50 (≈ 143 µM) | –
O=C(O)c1cn(C2CC2)c2cc(N3CCNCC3)c(F)cc2c1=O [CIPROFLOXACIN] | 15 (≈ 45.3 µM) | – | – | – | – | – | 25 (≈ 75.4 µM)
OC(Cn1cncn1)(Cn1cncn1)c1ccc(F)cc1F [FLUCONAZOLE] | – | – | 25 (≈ 81.6 µM) | 25 (≈ 81.6 µM) | 40 (≈ 131 µM) | – | –
Clc1ccc(COC(Cn2ccnc2)c2ccc(Cl)cc2Cl)c(Cl)c1 (stereo not drawn) [MICONAZOLE] | – | – | 12.5 (≈ 30 µM) | 12.5 (≈ 30 µM) | 12.5 (≈ 30 µM) | – | –
